Reference: PubChem BioAssay
Active and inactive are the calls of the source. Cut-off read from the data, not from the text of the source, unless noted: active = inhibition above about 30%; inactive = the rest.

What was measured:
[1] = Her2 expression decrease, cell viability multiplex – SKBR3 breast tumor cells, AlphaScreen, ATP viability, primary screen (AID 461;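 active = Her2 level under about 52% in both replicate screens, with viability over 70% of control, limit read from the data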;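 for Her2 level: lower value means less Her2 protein in the cells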;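 for viability: percent of carrier control wells set as 100% viability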); conditions: SKBR3 Her2 protein level, 18-24 h, measured here: SKBR3 viability, ATP luminescence, at 10 µM
[2] = target: Receptor tyrosine-protein kinase erbB-2 (Homo sapiens) (UniProt P04626); assay: as above; conditions: 18-24 h, at 10 µM, stronger effect = lower value
[3] = reduced viability of SK-BR-3 breast cancer cells – cell-based, 24 h, human, pilot screen (AID 572;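 active = viability at or below 10% of carrier control in both of two separate runs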;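 note: compound exposure lasted between 18 and 24 h rather than exactly 24 h; 100% = carrier-treated control wells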); conditions: SK-BR-3 viability, CellTiter-Glo luminescence, at 10 µM, stronger effect = lower value
[4] = HUVEC growth inhibition – cell-based, human, primary screen (AID 575;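 active = viability at or below 30% in both replicate assays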;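 note: 100% = median of untreated cell wells with 0.1% DMSO on each plate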); conditions: HUVEC proliferation, CellTiter-Glo luminescence, 72 h; at 10 µM; stronger effect = lower value
Summary of the method: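 Assay system: Primary human umbilical vein endothelial cells | Quantity: 1250 cells per well | Medium: Supplemented EBM, 2% fetal bovine serum | Detection: CellTiter-Glo luminescence measuring cellular ATP | Read-out: % viability vs DMSO wells | Plate: Collagen-coated 384-well format | Times: 72 h exposure, 37 °C, 5% CO2, 30 min RT equilibration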

[5] = H69AR cell proliferation blockers – human, duplicate replicates, primary screen (AID 580;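 active = viability at or under a set limit in both replicates, limit being median viability minus 3 SD, cut at about 48% in these data, passing the limit was not always enough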;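 note: 100% = mean luminescence of untreated wells and 0% = no signal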); conditions: H69AR lung tumor cells viability, ATP luminescence, 72 h; at 10 µM; stronger effect = lower value
[6] = MRP1 drug-resistance reversers in H69AR cells – cell-based, doxorubicin co-treatment, pilot screen (AID 601;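 active = viability loss from added drug above about 55%, and viability with drug at most 40%, in both replicates, limit read from the data, passing the limit was not always enough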); conditions: CellTiter-Glo, 72 h, at 10 µM; for differential viability (reversal): stronger effect = higher value
[7] = yeast transport mutant growth inhibition pilot in 384-well plates, post-Golgi transport modulator project (AID 636; in the data active = inhibition above about 31%); conditions: absorbance 615 nm, about 18 h, stronger effect = higher value
[8] = growth suppression of yeast trafficking mutant, preliminary HTS, modulators of trafficking downstream of Golgi apparatus project, 1536-format plate, OD 615 nm (AID 637); conditions: yeast transport mutant growth, absorbance 615 nm, 18 h; stronger effect = higher value
[9] = H69AR cells + 2 uM doxorubicin, measured here: viability with 2 uM doxorubicin, stronger effect = lower value
[10] = H69AR cells, compound alone cytotoxicity

Chain of Receptor tyrosine-protein kinase erbB-2 (Homo sapiens) (P04626 whole entry, looked up): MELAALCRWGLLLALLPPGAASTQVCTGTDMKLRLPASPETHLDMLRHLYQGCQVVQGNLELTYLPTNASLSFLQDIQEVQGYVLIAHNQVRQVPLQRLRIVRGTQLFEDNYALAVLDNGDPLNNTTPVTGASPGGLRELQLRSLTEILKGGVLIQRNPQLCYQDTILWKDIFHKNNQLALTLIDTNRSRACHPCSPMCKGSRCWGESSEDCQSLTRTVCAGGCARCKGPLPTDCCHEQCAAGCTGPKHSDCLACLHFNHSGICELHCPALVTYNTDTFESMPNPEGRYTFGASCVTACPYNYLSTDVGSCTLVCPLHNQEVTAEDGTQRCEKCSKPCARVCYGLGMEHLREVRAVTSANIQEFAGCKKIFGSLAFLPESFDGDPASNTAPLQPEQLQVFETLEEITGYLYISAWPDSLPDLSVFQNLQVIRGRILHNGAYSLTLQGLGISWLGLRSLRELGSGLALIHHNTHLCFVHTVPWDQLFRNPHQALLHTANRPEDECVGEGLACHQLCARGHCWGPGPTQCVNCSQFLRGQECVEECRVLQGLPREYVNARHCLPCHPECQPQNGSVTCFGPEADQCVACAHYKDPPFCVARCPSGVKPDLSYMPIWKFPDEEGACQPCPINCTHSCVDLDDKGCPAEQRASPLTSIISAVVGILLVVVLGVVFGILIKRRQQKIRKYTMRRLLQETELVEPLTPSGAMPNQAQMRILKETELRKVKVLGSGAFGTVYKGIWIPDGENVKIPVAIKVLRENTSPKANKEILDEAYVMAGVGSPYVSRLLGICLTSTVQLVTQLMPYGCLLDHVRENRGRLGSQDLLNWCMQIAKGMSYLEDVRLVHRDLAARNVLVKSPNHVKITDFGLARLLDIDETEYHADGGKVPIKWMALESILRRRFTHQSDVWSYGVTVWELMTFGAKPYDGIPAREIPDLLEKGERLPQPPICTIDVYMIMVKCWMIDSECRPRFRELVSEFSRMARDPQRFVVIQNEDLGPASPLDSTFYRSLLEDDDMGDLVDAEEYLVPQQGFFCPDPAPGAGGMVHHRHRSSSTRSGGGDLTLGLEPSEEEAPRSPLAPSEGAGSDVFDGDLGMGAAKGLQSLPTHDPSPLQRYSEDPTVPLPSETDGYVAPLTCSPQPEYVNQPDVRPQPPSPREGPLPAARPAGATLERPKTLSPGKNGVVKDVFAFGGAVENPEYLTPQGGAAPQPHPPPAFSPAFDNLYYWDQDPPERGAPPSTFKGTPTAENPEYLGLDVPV

SMILES: CCCCOc1ccccc1NC(=O)c1ccco1
- viability [1]: 87%
- Her2 level [2]: 93% (inactive)
- viability [3]: 87% (inactive)
- viability [4]: 76.6% (inactive)
- viability [5]: 62.9% (inactive)
- differential viability (reversal) ([6]; H69AR cells + 2 uM doxorubicin): -14.4% (inactive)
- viability [6, 9]: 77.3%
- viability [6, 10]: 62.9%
- inhibition [7]: -0.93% (inactive)
- inhibition [8]: -0.16% (inactive)

SMILES: COc1cc(Nc2cc(C)nc3ncnn23)cc(OC)c1OC
- viability [1]: 102%
- Her2 level [2]: 98.5% (inactive)
- viability [3]: 102% (inactive)
- viability [4]: 98.2% (inactive)
- viability [5]: 100% (inactive)
- differential viability (reversal) ([6]; H69AR cells + 2 uM doxorubicin): 21% (inactive)
- viability [6, 9]: 79.3%
- viability [6, 10]: 100%
- inhibition [7]: 1.6% (inactive)
- inhibition [8]: -3.11% (inactive)

SMILES: O=C(c1cccs1)c1cn(CC(=O)N2CCc3ccccc3C2)c2ccccc12
- viability [1]: 93%
- Her2 level [2]: 108% (inactive)
- viability [3]: 93% (inactive)
- viability [4]: 86.1% (inactive)
- viability [5]: 86.9% (inactive)
- differential viability (reversal) ([6]; H69AR cells + 2 uM doxorubicin): 7.43% (inactive)
- viability [6, 9]: 79.5%
- viability [6, 10]: 86.9%
- inhibition [7]: -6.13% (inactive)
- inhibition [8]: 1.45% (inactive)

SMILES: C=CCn1c(COc2cccc(C)c2)nnc1SCC(=O)NC(=O)NCc1ccco1
- viability [1]: 108%
- Her2 level [2]: 95% (inactive)
- viability [3]: 108% (inactive)
- viability [4]: 78.4% (inactive)
- viability [5]: 78.2% (inactive)
- differential viability (reversal) ([6]; H69AR cells + 2 uM doxorubicin): -3.14% (inactive)
- viability [6, 9]: 81.3%
- viability [6, 10]: 78.2%
- inhibition [7]: -5.07% (inactive)
- inhibition [8]: -0.48% (inactive)

SMILES: Cn1c(SCc2ccccc2)nnc1C1CCCNC1 (stereo not given)
- viability [1]: 112%
- Her2 level [2]: 106% (inactive)
- viability [3]: 112% (inactive)
- viability [4]: 103% (inactive)
- viability [5]: 90.8% (inactive)
- differential viability (reversal) ([6]; H69AR cells + 2 uM doxorubicin): -4.07% (inactive)
- viability [6, 9]: 94.8%
- viability [6, 10]: 90.8%
- inhibition [7]: 0% (inactive)
- inhibition [8]: 0.17% (inactive)

SMILES: O=C(Cn1ncc2c(=O)oc3ccccc3c21)Nc1nc2ccccc2s1
- viability [1]: 113%
- Her2 level [2]: 102% (inactive)
- viability [3]: 113% (inactive)
- viability [4]: 97.2% (inactive)
- viability [5]: 102% (inactive)
- differential viability (reversal) ([6]; H69AR cells + 2 uM doxorubicin): 7.33% (inactive)
- viability [6, 9]: 94.9%
- viability [6, 10]: 102%
- inhibition [7]: -8.08% (inactive)
- inhibition [8]: -3.65% (inactive)

SMILES: O=C1c2ccccc2C(=O)N1CCCn1nnc(-c2ccc(N3CCOCC3)cc2)n1
- viability [1]: 110%
- Her2 level [2]: 90.5% (inactive)
- viability [3]: 110% (inactive)
- viability [4]: 103% (inactive)
- viability [5]: 95.9% (inactive)
- differential viability (reversal) ([6]; H69AR cells + 2 uM doxorubicin): 0.795% (inactive)
- viability [6, 9]: 95.1%
- viability [6, 10]: 95.9%
- inhibition [7]: -4.53% (inactive)
- inhibition [8]: -4.43% (inactive)

SMILES: Cc1cc(NS(=O)(=O)c2ccc(NC(=O)C(C)N3C(=O)c4ccccc4C3=O)cc2)nc(C)n1 (stereo not given)
- viability [1]: 99%
- Her2 level [2]: 92% (inactive)
- viability [3]: 99% (inactive)
- viability [4]: 112% (inactive)
- viability [5]: 97.4% (inactive)
- differential viability (reversal) ([6]; H69AR cells + 2 uM doxorubicin): 5.72% (inactive)
- viability [6, 9]: 91.7%
- viability [6, 10]: 97.4%
- inhibition [7]: -2.89% (inactive)
- inhibition [8]: 5.25% (inactive)
